Data as given in ChEMBL document CHEMBL1156574, “Synthesis and biological properties of benzothiazole, benzoxazole, and chromen-4-one analogues of the potent antitumor agent 2-(3,4-dimethoxyphenyl)-5-fluorobenzothiazole (PMX 610, NSC 721648)” (J Med Chem, 2008).
Active and inactive are the calls of the source. No cut-off for these calls is given here.

Columns and labels:
[1] = Antiproliferative activity against estrogen receptor deficient human MDA468 cells after 72 hrs by MTT assay; assay type: functional; settings: MDA-MB-468, 72 h
In short: (§1)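 Growth inhibition was tested in triplicate in breast lines MCF-7 (ER +ve) and MDA 468 (ER −ve). Values are means of three independent experiments, reported as GI50.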

[2] = test system: MCF7; assay: Antiproliferative activity against estrogen receptor positive human MCF7 cells after 72 hrs by MTT assay; assay type: functional; settings: MCF7, 72 h; in short: as §1
[3] = Cell cycle arrest in estrogen receptor deficient human MDA468 cells assessed as accumulation at S phase at 1 uM after 24 hrs by flow cytometry; assay type: functional, cell-based; settings: MDA-MB-468
In short: (§2)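 MDA 468 breast cells were left untreated or exposed for 24–72 h. Cellular DNA content was measured by flow cytometry, with 10 000 events per sample. Percentages in pre-G1, G1, S and G2/M were taken from the DNA histograms and compared with the nontreated control. Independent analyses were run ≥3 times.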

[4] = Cell cycle arrest in estrogen receptor deficient human MDA468 cells assessed as accumulation at G2/M phase at 0.1 uM after 24 hrs by flow cytometry; assay type: functional, cell-based; settings: MDA-MB-468; in short: as §2
[5] = test system: MDA-MB-468; assay: Induction of apoptosis in estrogen receptor deficient human MDA468 cells assessed as accumulation at preG1 phase at 1 uM after 24 hrs by flow cytometry; assay type: functional, cell-based; in short: as §2
[6] = Cell cycle arrest in estrogen receptor deficient human MDA468 cells assessed as accumulation at G2/M phase at 1 uM after 24 hrs by flow cytometry; assay type: functional, cell-based; settings: MDA-MB-468; in short: as §2
[7] = Cell cycle arrest in estrogen receptor deficient human MDA468 cells assessed as accumulation at G2/M phase at 0.1 uM after 72 hrs by flow cytometry; assay type: functional, cell-based; settings: MDA-MB-468; in short: as §2
[8] = target: T1, Aryl hydrocarbon receptor (Rattus norvegicus, UniProt P41738); assay: Displacement of [3H]tetrachlorodibenzo-p-dioxin from aryl hydrocarbon receptor in CRL:WI rat liver cytosol
T1 sequence (P41738 whole entry): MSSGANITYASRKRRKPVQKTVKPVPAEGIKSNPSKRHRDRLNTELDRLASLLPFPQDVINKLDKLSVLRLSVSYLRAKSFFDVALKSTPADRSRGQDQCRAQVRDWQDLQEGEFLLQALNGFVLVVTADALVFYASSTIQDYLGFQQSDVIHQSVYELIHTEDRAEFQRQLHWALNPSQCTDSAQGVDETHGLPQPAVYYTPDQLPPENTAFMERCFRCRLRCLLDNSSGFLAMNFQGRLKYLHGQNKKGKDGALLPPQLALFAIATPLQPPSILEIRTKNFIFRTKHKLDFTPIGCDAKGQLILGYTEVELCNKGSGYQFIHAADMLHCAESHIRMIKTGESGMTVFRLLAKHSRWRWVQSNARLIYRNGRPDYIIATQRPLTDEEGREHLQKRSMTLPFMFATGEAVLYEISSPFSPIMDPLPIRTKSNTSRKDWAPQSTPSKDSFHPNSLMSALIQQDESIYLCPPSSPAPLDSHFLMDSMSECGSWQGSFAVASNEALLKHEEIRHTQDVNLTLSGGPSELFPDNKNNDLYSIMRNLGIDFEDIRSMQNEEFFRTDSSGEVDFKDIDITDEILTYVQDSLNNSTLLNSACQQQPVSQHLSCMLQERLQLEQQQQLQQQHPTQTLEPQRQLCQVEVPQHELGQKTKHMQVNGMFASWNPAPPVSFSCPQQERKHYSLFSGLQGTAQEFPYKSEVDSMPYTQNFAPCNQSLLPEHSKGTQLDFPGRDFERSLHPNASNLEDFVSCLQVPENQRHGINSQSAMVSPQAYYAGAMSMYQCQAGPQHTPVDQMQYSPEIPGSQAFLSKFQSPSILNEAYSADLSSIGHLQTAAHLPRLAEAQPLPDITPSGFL
In short: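 Aryl hydrocarbon receptor binding was measured in CRL:WI rat liver cytosol by displacement of [3H]tetrachlorodibenzo-p-dioxin. IC50 was determined, and Ki was also reported.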

[9] = Antiproliferative activity against estrogen receptor deficient human MDA468 cells after 72 hrs by MTT assay in presence of aryl hydrocarbon receptor antagonist alpha-naphthoflavone; assay type: functional; settings: MDA-MB-468, 72 h
[10] = test system: MCF7; assay: Antiproliferative activity against human estrogen receptor positive MCF7 cells after 72 hrs by MTT assay in presence of aryl hydrocarbon receptor antagonist alpha-naphthoflavone; assay type: functional; settings: MCF7, 72 h
[11] = Cell cycle arrest in estrogen receptor deficient human MDA468 cells assessed as accumulation at G2/M phase at 0.1 uM after 48 hrs by flow cytometry; assay type: functional, cell-based; settings: MDA-MB-468; in short: as §2

GI50 [2] [µM]	Structure (SMILES)	GI50 [1] [nM]	also measured
3.53	COc1ccc(-c2nc3ccc(F)cc3o2)cc1OC	17	–
39.5	COc1cccc(-c2nc3cc(F)ccc3o2)c1	870	–
19.2	Fc1ccc2nc(-c3ccc4c(c3)OCO4)oc2c1	6770	–
2.16	COc1ccc(-c2nc3cc(F)ccc3o2)c(OC)c1	540	–
58.1	COc1cccc(OC)c1-c1nc2cc(F)ccc2o1	22000	–
62.3	CS(=O)(=O)c1ccc2nc(-c3ccc(O)cc3)sc2c1	42200	–
27.9	COc1ccc(-c2cc(=O)c3ccc(F)cc3o2)cc1OC	450	–
45.8	COc1ccc2nc(-c3ccc(O)cc3)sc2c1	9670	–
83.4	COc1ccc(-c2cc(=O)c3cc(F)ccc3o2)cc1OC	20600	–
85.7	COc1ccc(-c2nc3cc(F)ccc3[nH]2)cc1OC	94400	Activity [3]: inactive; Activity [4]: inactive
45.4	COc1cc(OC)cc(-c2nc3cc(F)ccc3o2)c1	790	–
69.9	COc1ccc(-c2nc3ccc(F)cc3o2)c(OC)c1	3290	–
> 100	CCOc1ccc2nc(-c3ccc(O)cc3)sc2c1	> 100000	–
1.09	COc1cc(-c2nc3ccc(F)cc3o2)cc(OC)c1OC	37	–
26.5	Oc1ccc(-c2nc3ccc(Cl)cc3s2)cc1	280	–
61.4	Fc1ccc2oc(-c3ccc4c(c3)OCO4)nc2c1	14500	–

GI50 [2] [µM]	Structure (SMILES)	GI50 [1] [nM]	also measured
0.57	Oc1cccc(-c2nc3cc(F)ccc3s2)c1	200	–
41	COc1ccc(-c2nc3ccc(F)cc3o2)cc1	9550	–
22.7	COc1ccc(-c2nc3cc(F)ccc3o2)cc1	760	–
0.82	COc1ccccc1-c1nc2ccc(F)cc2o1	1190	–
> 100	CCc1ccc2nc(-c3ccc(O)cc3)sc2c1	> 100000	–
4.16	Oc1ccc(-c2nc3ccc(Br)cc3s2)cc1	280	–
3.72	COc1cc(OC)cc(-c2nc3ccc(F)cc3o2)c1	460	–
13.8	Oc1ccc(-c2nc3cc(C(F)(F)F)ccc3s2)cc1	100	–
54	Oc1ccc(-c2nc3ccc(F)cc3s2)cc1	500	–
16	COc1cc(-c2nc3cc(F)ccc3o2)cc(OC)c1OC	2580	–
0.36	COc1ccccc1-c1nc2cc(F)ccc2o1	270	–
35.1	COc1cccc(-c2nc3ccc(F)cc3o2)c1	2020	–
90.7	COc1cccc(OC)c1-c1nc2ccc(F)cc2o1	98600	–
0.83	COc1ccc(-c2nc3cc(F)ccc3o2)cc1OC	330	Activity [5]: Active; Activity [6]: Active; Activity [3]: Active; Activity [4]: inactive
0.4	Oc1ccc(-c2nc3cc(F)ccc3s2)cc1	210	–
< 0.0001	COc1ccc(-c2nc3cc(F)ccc3s2)cc1OC	< 0.1	Activity [7]: Active; IC50 [8]: 25 nM; Ki [8]: 6.8 nM; GI50 [9]: 270 nM; Activity [4]: Active; GI50 [10]: 514 nM; Activity [11]: Active
